≈ marks a conversion by molar mass, not a printed value. Calls of active or inactive are those of the source. No cut-off for these calls is given here.
Columns and labels:
Aspergillus fumigatus [1] = assay: Antifungal activity against Aspergillus fumigatus ATCC 204305 assessed as inhibition of fungal growth […] by broth microdilution method; format: functional
Candida albicans = assay: Antifungal activity against Candida albicans ATCC 90028 assessed as inhibition of fungal growth incubated for 24 hrs by broth microdilution method; format: functional
Summary of the method: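 Yeast cells were adjusted to about 2 × 10³ CFU/mL and broth microdilution was run for 24 h at 35 °C. Medium was YNB with 2% glucose and complete amino-acid mix, buffered to pH 7.0 with 50 mM MOPS. MIC was the lowest concentration giving >50% growth reduction versus untreated control, read by optical density at 600 nm.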

Mus musculus [2] = assay: In vivo antifungal activity against Aspergillus fumigatus infected in ICR mouse assessed as log reduction in fungal burden with 18S rRNA in kidney at 30 mg/kg, iv administered at 2 to 50 hrs post-inoculation and measured after 60 hrs by RT-qPCR analysis; format: functional
Summary of the method: (§1)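 Male ICR mice (5 weeks) were immunosuppressed with intraperitoneal cyclophosphamide, 150 mg/kg on day −4 and 100 mg/kg on day −1. Mice were infected intravenously with about 1.5 × 10⁵ conidia in saline. Tail-vein dosing was at 2, 16, 21, 26, 40, 45 and 50 h, in 5% DMSO/5% Cremophor EL/4% glucose or 5% glucose. Samples were taken at 60 h, five mice per group, and analysed by Dunnett's test against untreated controls.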

Mus musculus [3] = assay: In vivo antifungal activity against Aspergillus fumigatus infected in ICR mouse assessed as reduction in serum-galactomannan at 30 mg/kg, iv administered at 2 to 50 hrs post-inoculation and measured after 60 hrs by GM analysis; format: functional, organism-based; summary of the method: as §1
[4] = AUC in ICR mouse at 30 mg/kg, iv measured upto 360 mins by LC/MS/MS analysis; format: ADME, organism-based; set-up: route intravenous, dose 30 mg/kg, time <=360; settings: in vivo
Summary of the method: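 Male ICR mice, 6 weeks old. Dosed iv via tail vein at 30 mg/10 mL/kg (n = 3). The test agent was a solution in 5% DMSO, 5% Cremophor EL and 4% glucose; the reference azole was in 5% glucose. Blood (EDTA-2K plus heparin) was taken at 5, 30, 60, 180 and 360 min and spun to plasma. Proteins were precipitated with methanol before LC/MS/MS.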

Aspergillus fumigatus [5] = assay: Inhibition of Sterol methyl transferase in Aspergillus fumigatus ATCC 204305 assessed as accumulation of lanosterol at 0.5 ug/mL measured per 100 mg of mycelia by LC/MS analysis (Rvb= 0 nmol); settings: dose 0.5 µg/ml
Summary of the method: (§2)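 Conidia at 1 × 10⁴ CFU/mL were grown 24 h at 35 °C in YNB with 2% glucose and amino-acid mix, then compound was added and cultures ran a further 24 h. Mycelia were filtered and saponified in 25% ethanolic KOH at 85 °C for 1 h. Sterols were extracted into n-hexane, dried under N₂ at 40 °C and redissolved in acetone at 200 μL per 100 mg dry mycelium. Separation used a C18 column at 40 °C with an acetonitrile gradient.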

Aspergillus fumigatus [6] = assay: Inhibition of Sterol methyl transferase in Aspergillus fumigatus ATCC 204305 assessed as accumulation of eburicol at 0.5 ug/ml measured per 100 mg of mycelia by LC/MS analysis (Rvb= 0 nmol); settings: dose 0.5 µg/ml; summary of the method: as §2
Aspergillus fumigatus [7] = assay: Inhibition of Sterol methyl transferase in Aspergillus fumigatus ATCC 204305 assessed as accumulation of zymosterol at 0.5 ug/mL measured per 100 mg of mycelia by LC/MS analysis (Rvb= 0 nmol); settings: dose 0.5 µg/ml; summary of the method: as §2
Aspergillus fumigatus [8] = assay: Inhibition of Sterol methyl transferase in Aspergillus fumigatus ATCC 204305 assessed as accumulation of ergosterol at 0.5 ug/mL measured per 100 mg of mycelia by LC/MS analysis (Rvb= 144 nmol); settings: dose 0.5 µg/ml; summary of the method: as §2
Aspergillus fumigatus [9] = assay: Antifungal activity against Aspergillus fumigatus ATCC 204305 assessed as inhibition of fungal growth incubated for 48 hrs by broth microdilution method; settings: ATCC 204305, 48 h
Aspergillus fumigatus [10] = assay: Antifungal activity against pan-azole resistant Aspergillus fumigatus SR47013 harbouring Cyp51A Y121F mutant assessed as inhibition of fungal growth incubated for 48 hrs by broth microdilution method; settings: SR47013, 48 h
[11] = Metabolic stability in human liver microsomes assessed as parent compound remaining at 0.5 uM incubated for 30 mins by LC/MS/MS analysis; format: ADME, Microsome; settings: read-out: Stability
Summary of the method: (§3)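 Compound at 0.5 μM was incubated with liver microsomes at 0.5 mg protein/mL at 37 °C. Buffer was 50 mM Tris-HCl pH 7.4 with 150 mM KCl, 10 mM MgCl2 and 1 mM NADPH. Reactions were stopped at 0 and 30 min with MeCN/MeOH 1:1. Percent remaining was taken from LC/MS/MS peak area ratio, in duplicate.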

[12] = Metabolic stability in rat liver microsomes assessed as parent compound remaining at 0.5 uM incubated for 30 mins by LC/MS/MS analysis; format: ADME, Microsome; settings: read-out: Stability; summary of the method: as §3
[13] = Unbound fraction in Sprague-Dawley rat at 0.5 mg/kg, iv measured upto 1440 mins by LC/MS/MS analysis; format: ADME, organism-based; settings: in vivo
[14] = Clearance in Sprague-Dawley rat at 0.5 mg/kg, iv measured upto 1440 mins by LC/MS/MS analysis; format: ADME, organism-based; settings: in vivo
[15] = Volume of distribution at steady state in Sprague-Dawley rat at 0.5 mg/kg, iv measured upto 1440 mins by LC/MS/MS analysis; format: ADME, organism-based; settings: in vivo, read-out: Vdss
Aspergillus fumigatus [16] = assay: Antifungal activity against Aspergillus fumigatus ATCC 204305 assessed as inhibition of fungal growth incubated for 48 hrs in presence of 50% heat-inactivated bovine serum by broth microdilution method; format: functional; settings: ATCC 204305, 48 h, in the assay text read “incubated for 48 hrs” for “incubated for 24 hrs”
Summary of the method: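 Broth microdilution per CLSI M38-A2 with modifications. Conidia at about 1 × 10⁴ CFU/mL were grown for 48 h at 35 °C in YNB with 2% glucose and complete amino-acid mix, buffered to pH 7.0 with 50 mM MOPS. Medium was with or without 50% heat-inactivated bovine serum. MIC was the lowest concentration giving no visible growth.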

Aspergillus fumigatus [17] = assay: Inhibition of Sterol methyl transferase in Aspergillus fumigatus ATCC 204305 assessed as accumulation of lanosterol at 2 ug/mL measured per 100 mg of mycelia by LC/MS analysis (Rvb= 0 nmol); settings: dose 2.0 µg/ml
Summary of the method: (§4)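 Cultures of A. fumigatus ATCC 204305 (1 × 10⁴ CFU/mL in YNB with 2% glucose and amino-acid mix) were grown 24 h at 35 °C, then exposed to compound for 24 h. Mycelia were saponified in 25% ethanolic KOH at 85 °C for 1 h and extracted with n-hexane. Extracts were dried, redissolved in acetone at 200 μL per 100 mg dry mycelium, and analysed on a C18 column at 40 °C with acetonitrile gradient.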

Aspergillus fumigatus [18] = assay: Inhibition of Sterol methyl transferase in Aspergillus fumigatus ATCC 204305 assessed as accumulation of eburicol at 2 ug/mL measured per 100 mg of mycelia by LC/MS analysis (Rvb= 0 nmol); settings: dose 2.0 µg/ml; summary of the method: as §4
Aspergillus fumigatus [19] = assay: Inhibition of Sterol methyl transferase in Aspergillus fumigatus ATCC 204305 assessed as accumulation of zymosterol at 2 ug/mL measured per 100 mg of mycelia by LC/MS analysis (Rvb= 0 nmol); settings: dose 2.0 µg/ml; summary of the method: as §4
Aspergillus fumigatus [20] = assay: Inhibition of Sterol methyl transferase in Aspergillus fumigatus ATCC 204305 assessed as accumulation of ergosterol at 2 ug/mL measured per 100 mg of mycelia by LC/MS analysis (Rvb= 144 nmol); settings: dose 2.0 µg/ml; summary of the method: as §4

Cc1ccc(Oc2ccccc2-c2csc(N=C3NCCCCN3)n2)c(C)c1
MIC50 (Aspergillus fumigatus [1]): > 16 µg/mL
MIC50 (Candida albicans): 1 µg/mL (≈ 2.55 µM)

C[C@@H](c1ncncc1F)[C@](O)(Cn1cncn1)c1ccc(F)cc1F [VORICONAZOLE]
Activity (Mus musculus [2]): inactive
Activity (Mus musculus [3]): inactive
AUC at 6 h [4]: 222 µg·h/mL
Activity (Aspergillus fumigatus [5]): 1 nmol
Activity (Aspergillus fumigatus [6]): 34 nmol
Activity (Aspergillus fumigatus [7]): 0 nmol
Activity (Aspergillus fumigatus [8]): 99 nmol
MIC (Aspergillus fumigatus [9]): 0.5 µg/mL (≈ 1.43 µM)
MIC50 (Aspergillus fumigatus [10]): > 16 µg/mL

Cc1ccc(Oc2ccccc2-c2nsc(N=C3NCCCN3)n2)c(C)c1
MIC50 (Aspergillus fumigatus [1]): > 16 µg/mL
MIC50 (Candida albicans): > 16 µg/mL

c1ccc(-c2nc(-c3csc(N=C4NCCCN4)n3)cs2)nc1
MIC (Aspergillus fumigatus [9]): 16 µg/mL (≈ 46.7 µM)

c1ccc(-n2ccc(-c3csc(N=C4NCCCN4)n3)n2)cc1
MIC50 (Aspergillus fumigatus [1]): > 16 µg/mL
MIC50 (Candida albicans): 0.5 µg/mL (≈ 1.54 µM)
remaining at 0.5 h, 0.5 µM [11]: 38%
remaining at 0.5 h, 0.5 µM [12]: 1.6%

Cc1ccc(Oc2ccccc2-c2csc(Nc3ccccn3)n2)c(C)c1
MIC50 (Aspergillus fumigatus [1]): > 16 µg/mL
MIC50 (Candida albicans): > 16 µg/mL

c1ccc(-c2cccc(-c3csc(N=C4NCCCN4)n3)c2)cc1
MIC50 (Aspergillus fumigatus [1]): 1 µg/mL (≈ 2.99 µM)
MIC50 (Candida albicans): < 0.063 µg/mL

Cc1ccc(Oc2ccccc2-c2csc(N(C)C)n2)c(C)c1
MIC50 (Aspergillus fumigatus [1]): > 16 µg/mL
MIC50 (Candida albicans): > 16 µg/mL

Cc1ccc(Oc2ccccc2-c2csc(N)n2)c(C)c1
MIC50 (Aspergillus fumigatus [1]): > 16 µg/mL
MIC50 (Candida albicans): 4 µg/mL (≈ 13.5 µM)

Cc1ccc(Oc2ccccc2-c2csc(/N=C3\NCCCN3C)n2)c(C)c1
MIC50 (Aspergillus fumigatus [1]): > 16 µg/mL
MIC50 (Candida albicans): 8 µg/mL (≈ 20.4 µM)

O=C(O)c1ccc(-c2nc(-c3csc(N=C4NCCCN4)n3)cs2)cc1
MIC (Aspergillus fumigatus [9]): > 16 µg/mL

C[C@@H](c1nc(-c2ccc(C#N)cc2)cs1)[C@](O)(Cn1cncn1)c1cc(F)ccc1F [ISAVUCONAZOLE]
MIC (Aspergillus fumigatus [9]): 0.25 µg/mL (≈ 0.571 µM)
MIC50 (Aspergillus fumigatus [10]): > 16 µg/mL

Cc1ccc(Oc2ccccc2-c2cccc(N=C3NCCCN3)n2)c(C)c1
MIC50 (Aspergillus fumigatus [1]): 4 µg/mL (≈ 10.7 µM)
MIC50 (Candida albicans): 0.5 µg/mL (≈ 1.34 µM)

Oc1cccc(-c2nc(-c3csc(N=C4NCCCN4)n3)cs2)c1
remaining at 0.5 h, 0.5 µM [11]: 77%
remaining at 0.5 h, 0.5 µM [12]: 35%
MIC (Aspergillus fumigatus [9]): 4 µg/mL (≈ 11.2 µM)

CS(=O)(=O)c1ccc(-c2nc(-c3csc(N=C4NCCCN4)n3)cs2)cc1
remaining at 0.5 h, 0.5 µM [11]: 87%
remaining at 0.5 h, 0.5 µM [12]: 53%
log(activity) (Mus musculus [2]): 4
Activity (Mus musculus [3]): Active
AUC at 6 h [4]: 48.2 µg·h/mL
fraction unbound at 24 h [13]: 0.067
clearance [14]: 12.3 mL/min/kg
Vd [15]: 4.21 L/kg
MIC50 (Aspergillus fumigatus [16]): 4 µg/mL
Activity (Aspergillus fumigatus [17]): 40 nmol
Activity (Aspergillus fumigatus [18]): 1 nmol
Activity (Aspergillus fumigatus [19]): 0 nmol
Activity (Aspergillus fumigatus [20]): 102 nmol
MIC (Aspergillus fumigatus [9]): 2 µg/mL (≈ 4.77 µM)
MIC50 (Aspergillus fumigatus [10]): 2 µg/mL (≈ 4.77 µM)
